Screening data deposited in PubChem by several laboratories.
CHOP UPR activ = activators of apoptotic arm of unfolded protein response (CHOP). 330,000 tested, 0.34% active. activation, % at 10 µM. CHO-CHOP luciferase reporter, UPR activation, luminescence; percent of tunicamycin response over DMSO baseline;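 active = at 10 µM dose, activation of 40% or more, normalized to positive control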;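 also: 100% = tunicamycin at 10 µg/mL and 0% = DMSO alone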
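Evaluation: % reporter activation, DMSO baseline versus tunicamycin full activation; System: CHO-CHOP luciferase reporter cell line; Input: 500 cells/well; Incubation: 6 h compound treatment, 37 °C; Measured by: Steady-Glo luciferase luminescence; Dosing: one dose, 10 µM in 0.5% DMSO; Buffer or medium: F12 medium, 10% FBS; Benchmarks: positive tunicamycin 10 µg/mL, negative DMSO alone.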
Dynein transport = dynein cargo transport inhibition. 3617.4 mouse cells, GR-EGFP nuclear translocation imaging; test concentration mostly 20 µM; stimulated with dexamethasone, 1 µM; stronger effect = lower value. z-score, hits read low. 220,000 tested, 0.47% active;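 active = plate z-score of nuclear minus cytoplasmic receptor signal below a set negative limit, without overly bright fluorescence or cell loss, cut at about -3.5 in these data, passing the limit was not always enough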;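 also: z-score of nuclear minus cytoplasmic ring GR-EGFP intensity difference per well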
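Also added: dexamethasone, 1.0 µM final. Medium: tet-free, stripped-serum medium. Detection: fixed, Hoechst-stained cells imaged at 10x for EGFP. Read-out: nuclear-to-cytoplasmic GR-EGFP distribution per well. Times: induction 48 h, compound 1 h, agonist 30 min.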
Lmaj promast = inhibitors of Leishmania major promastigote growth | inhibition, % at 10 µM | 200,000 tested, 9% active | Leishmania major promastigotes, resazurin fluorescence viability; in the data active = inhibition above about 50%;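 also: promastigotes grown with compound for 44 hours at 28 °C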
T cruzi inh = blocks replication of Trypanosoma cruzi; T. cruzi beta-gal in NIH3T3, luminescence, 90 h; inhibition, % (no concentration beside the values); 300,000 tested, 1.4% active; AID 1885;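 active = mean inhibition across valid replicates above about 55%, limit read from the data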;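 also: signal also drops with host cell toxicity which is not excluded here; 0% = plate median of DMSO wells and 100% = zero luminescence signal; higher percent means less beta-gal luminescence so fewer parasites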
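assay system = mouse NIH/3T3 fibroblasts infected with β-gal-expressing T. cruzi Tulahuen C4 | input = 5,000 NIH/3T3 host cells per well | buffer or medium = DMEM plus 2% FBS | timing = 3 h host attachment, then at least 90 h co-culture | measured by = GalScreen luminescence, 60 min | evaluation = luminescence reflecting intracellular parasite burden, expressed as percent inhibition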
CHOP inhibitor = CHOP inhibition in unfolded protein response. inhibition, % at 10 µM. AID 2732. CHO-K1 CHOP-promoter luciferase, tunicamycin-induced, 15-18 h. 220,000 tested, 3.8% active;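 active = compounds that reduced the stress-induced luciferase reporter signal by more than about 70% of percent inhibition, limit read from the data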;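 also: 0% = tunicamycin plus vehicle and 100% = wells without tunicamycin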
UPR XBP1 act = adaptive UPR (XBP1) activation; CHO-XBP1 luciferase reporter, IRE1-XBP1 UPR activation, luminescence; percent of tunicamycin response, DMSO as zero; activation, % at 20 µM; 330,000 tested, 0.33% active;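 active = versus positive control, 20 µM dose yields 30% or more activation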;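 also: 100% = tunicamycin at 10 µg/mL and 0% = DMSO only wells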
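Assay system: CHO-XBP1 luciferase reporter cells; Schedule: 6 h treatment, 37 °C; Detection: glow luminescence from Steady-Glo reagent; Benchmarks: high control tunicamycin 10 µg/mL final, low control DMSO vehicle only.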
* = called active by the depositor. The entries come from a sample that favours hits as a whole.

Results for CCOC(=O)c1nnc(-c2ccc(C)cc2)nc1N1CCSCC1 ?
CHOP UPR activ: 1; Dynein transport: 1.3; Lmaj promast: 19; T cruzi inh: 28; CHOP inhibitor: 41; UPR XBP1 act: 0

Results for Cc1ccc(S(=O)(=O)NCc2ccc(/C=C(/C#N)C(=O)NCc3ccccc3)o2)cc1 ?
CHOP UPR activ: 0; Dynein transport: 0.12; Lmaj promast: 70*; T cruzi inh: -6; CHOP inhibitor: 24; UPR XBP1 act: -1

How did S=C(NCc1ccco1)N1CCN(C(c2ccccc2)c2ccccc2)CC1 do in these assays?
CHOP UPR activ: -2; Dynein transport: -0.48; Lmaj promast: 5; T cruzi inh: 11; CHOP inhibitor: 72*; UPR XBP1 act: -2

How did O=C(CCCCCNc1nc(=S)[nH]c2ccccc12)NCCc1ccc(Cl)cc1 do in these assays?
CHOP UPR activ: 0; Dynein transport: -0.2; Lmaj promast: 10; T cruzi inh: 24; CHOP inhibitor: 83*; UPR XBP1 act: -2

How did CCCCCn1c(N2CCN(Cc3ccccc3)CC2)nc2c1c(=O)[nH]c(=O)n2C do in these assays?
CHOP UPR activ: 1; Dynein transport: -0.073; Lmaj promast: 100*; T cruzi inh: 11; CHOP inhibitor: 34; UPR XBP1 act: 6

What do the screens show for `CN(CCOc1ccccc1)C(=O)c1cc([N+](=O)[O-])cc([N+](=O)[O-])c1`?
CHOP UPR activ: -1; Dynein transport: 0.086; Lmaj promast: 26; T cruzi inh: 64*; CHOP inhibitor: -5; UPR XBP1 act: -7

Results for O=C(NC1CCCCC1)N(Cc1ccccc1)Cc1ccco1 ?
CHOP UPR activ: -2; Dynein transport: -0.082; Lmaj promast: 55*; T cruzi inh: -2; CHOP inhibitor: 29; UPR XBP1 act: -3

Results for C=CC[C@@H](CC(=O)OC(C)(C)C)C(=O)OC[C@@H]1CCCN1C(=O)[C@@H](CC=C)CC(=O)N(CCO)Cc1ccccc1 ?
CHOP UPR activ: 2; UPR XBP1 act: -2

How did N#CC1=C(N)C2=CCCC[C@H]2[C@H](c2cccc(F)c2)C1(C#N)C#N do in these assays?
CHOP UPR activ: 0; Dynein transport: -1.3; Lmaj promast: 81*; T cruzi inh: -5; CHOP inhibitor: 66; UPR XBP1 act: -2

Results for CCCCN1C(=O)/C(=C2\SC(N3CCCCC3)=NC2=O)c2ccccc21 ?
CHOP UPR activ: 8; Dynein transport: 0.094; Lmaj promast: 51*; T cruzi inh: 44; CHOP inhibitor: 23; UPR XBP1 act: 4

Results for COc1ccccc1N(CC(=O)N/N=C/c1c(O)ccc2ccccc12)S(C)(=O)=O ?
CHOP UPR activ: -3; Dynein transport: 1.9; Lmaj promast: 99*; T cruzi inh: 7; CHOP inhibitor: 61; UPR XBP1 act: -2

What do the screens show for `NC(=O)c1ccc(OCC(F)(F)C(F)(F)C(F)(F)C(F)(F)C(F)(F)C(F)F)cc1`?
CHOP UPR activ: -1; Dynein transport: -0.17; Lmaj promast: -4; T cruzi inh: 3; CHOP inhibitor: 61; UPR XBP1 act: 4

How did O=C(CSc1nc(O)cc(=O)n1-c1ccccc1)Nc1ccc(Br)cn1 do in these assays?
CHOP UPR activ: 0; Dynein transport: -0.061; Lmaj promast: 4; T cruzi inh: -8; CHOP inhibitor: 1; UPR XBP1 act: 0

Results for COc1cccc(/C=C/C(=O)NNC(=O)c2cc(C)oc2C)c1 ?
CHOP UPR activ: 0; T cruzi inh: -2; UPR XBP1 act: -1

How did COC(=O)c1ccc(NC(C)=O)cc1O do in these assays?
Dynein transport: 0.16; Lmaj promast: -7; CHOP inhibitor: 5

How did COc1ccc(OCCNS(=O)(=O)c2ccc3oc4ccccc4c3c2)cc1 do in these assays?
CHOP UPR activ: -2; Dynein transport: 2.2; Lmaj promast: -4; T cruzi inh: -8; CHOP inhibitor: 28; UPR XBP1 act: -2

What do the screens show for `O=C(COC(=O)c1ccc([N+](=O)[O-])s1)Nc1ccc(F)cc1`?
CHOP UPR activ: 1; UPR XBP1 act: 2

Results for CCOc1ccc(CCNC(=O)C2CC(=O)N(c3ccc4c(c3)OCCO4)C2)cc1OCC (configuration not stated) ?
CHOP UPR activ: 3; T cruzi inh: 0; UPR XBP1 act: -3

How did C=CCOC(=O)c1cn(CC)c2nc(C)ccc2c1=O do in these assays?
CHOP UPR activ: 1; Dynein transport: 0.39; Lmaj promast: 4; T cruzi inh: 1; CHOP inhibitor: 36; UPR XBP1 act: 5

What do the screens show for `CCOC(=O)c1sc(NC(=O)CN2C(=O)NC3(CC(C)CC(C)(C)C3)C2=O)cc1C` (configuration not stated)?
CHOP UPR activ: 1; T cruzi inh: 59*; UPR XBP1 act: 6

Results for CCN(CC)c1nc(Nc2ccc(Cl)cc2)nc(OCC#N)n1 ?
CHOP UPR activ: -1; Dynein transport: 0.33; Lmaj promast: 32; T cruzi inh: 37; CHOP inhibitor: 93*; UPR XBP1 act: 4

What do the screens show for `O=C(CC(C(=O)O)c1cccc(Cl)c1Cl)c1ccccc1` (configuration not stated)?
CHOP UPR activ: 1; T cruzi inh: -4; UPR XBP1 act: -3

What do the screens show for `COCCNC(=O)c1cn(C)c2ccc(S(=O)(=O)N3CCCCC3)cc2c1=O`?
CHOP UPR activ: 2; T cruzi inh: -3; UPR XBP1 act: -3

Results for O=S(=O)(c1cccc2nonc12)N1CCN(c2ccccc2F)CC1 ?
CHOP UPR activ: 0; Dynein transport: -0.28; Lmaj promast: -3; T cruzi inh: -10; CHOP inhibitor: 16; UPR XBP1 act: -5

Results for CC(C)Oc1ccc(Nc2ncnc3ccccc23)cc1 ?
CHOP UPR activ: 3; Dynein transport: -0.38; Lmaj promast: 56*; T cruzi inh: -4; CHOP inhibitor: 9; UPR XBP1 act: 1

Results for CCN1CCN(CC(=O)n2c3c(c4ccccc42)CC(C)CC3)CC1 (configuration not stated) ?
CHOP UPR activ: 0; Dynein transport: 4.2; Lmaj promast: 100*; T cruzi inh: 31; CHOP inhibitor: 24; UPR XBP1 act: -1

Results for O=C(Nc1ccccc1)Nc1nnc(Cc2ccc([N+](=O)[O-])cc2)s1 ?
CHOP UPR activ: 5; Dynein transport: 0.036; Lmaj promast: -8; T cruzi inh: 11; CHOP inhibitor: 90*; UPR XBP1 act: 2
